{"source": "paper PMC7305985", "about": "(Molecular cell, 2020)", "key": {"[1]": {"system": "Pol II at KAP1 target gene promoters", "test": "ChIP-qPCR of Pol II after reconstitution", "type": "cell-based", "conditions": "shKAP1 HCT116 reconstituted, n=3, Figure 6F", "outline": "(§1)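 shKAP1 HCT116 cells were transfected with 1 µg epitope-tagged plasmid (PolyJet) and harvested after 48 hr. Cells were crosslinked in 0.5% formaldehyde (10 min, room temperature), quenched with 150 mM glycine and lysed in Farnham buffer at 10×10^6 cells/mL. Beads were washed in RIPA, low-salt, high-salt (500 mM NaCl), LiCl and TE buffers, eluted in NaHCO3/SDS (30 min, 65°C) and de-crosslinked with proteinase K (4 hr, 65°C), then read by qPCR.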"}, "SMAD2": {"system": "SMAD2", "test": "AP / IP / co-IP from HCT116 nuclear extracts: SMAD2", "type": "binding", "conditions": "Figures 3G–3I, 6B", "outline": "(§2)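 Tagged proteins were expressed in HCT116 cells by transfection for 48 hr. Nuclei were released by hypotonic swelling and 27-gauge needle lysis, then extracted for 45 min at 4°C in buffer C brought to 420 mM NaCl. Chromatin was digested with MNase (5 mM CaCl2, 10 min, 37°C). Clarified extract was bound to StrepTactin agarose for 2 hr at 4°C, washed 4X and eluted with desthiobiotin. Blots loaded 1% input.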"}, "CDK9": {"system": "CDK9", "test": "Co-IP from HCT116 nuclear extracts: CDK9", "type": "binding", "conditions": "Figure 6B", "outline": "as §2"}, "[2]": {"system": "KAP1 target gene promoters", "test": "FLAG ChIP-qPCR of reconstituted KAP1 proteins", "type": "cell-based", "conditions": "shKAP1 HCT116, FLAG ChIP-qPCR, % Input, n=3, Figures 5I, 6F", "outline": "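Epitope-tagged KAP1 was re-expressed in shKAP1 HCT116 cells by 1 µg plasmid transfection over 48 hr. Anti-FLAG ChIP used 0.5% formaldehyde crosslinking (10 min) and 150 mM glycine quench. Beads were washed 4 times with each of RIPA, low-salt, high-salt, LiCl and TE buffers. Elution was 30 min at 65°C, de-crosslinking 4 hr at 65°C with proteinase K, and read-out was qPCR.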"}, "[3]": {"system": "CDK9 at KAP1 target gene promoters", "test": "ChIP-qPCR of CDK9 after reconstitution", "type": "cell-based", "conditions": "shKAP1 HCT116 reconstituted, n=3, Figure 6F", "outline": "as §1"}, "[4]": {"system": "SMAD2 at KAP1 target gene promoters", "test": "ChIP-qPCR of SMAD2 after reconstitution", "type": "cell-based", "conditions": "shKAP1 HCT116 reconstituted, n=3, Figure 6F", "outline": "as §1"}, "Pol II (RPB1)": {"system": "Pol II (RPB1)", "test": "AP / IP / co-IP from HCT116 nuclear extracts: Pol II", "type": "binding", "conditions": "MNase, endogenous IP, Figures 2C, 2D, 6B", "outline": "as §2"}, "[5]": {"system": "KAP1 target genes in shKAP1 HCT116 cells", "test": "Reconstitution assay, RT-qPCR of KAP1 target genes", "type": "cell-based"}, "[6]": {"system": "KAP1 target genes in HCT116 (CDK9 inhibition)", "test": "RT-qPCR of KAP1 target genes after flavopiridol treatment", "type": "cell-based", "conditions": "HCT116, 1 μM, 2 and 4 hr; relative to DMSO, normalized to U6, n=3; Figure 2M"}}}
{"compound": "KAP1: wild-type KAP1, STREP- or FLAG-tagged", "values": [{"measurement": "promoter recruitment of Pol II", "setting": "[1]", "value": "facilitate recruitment of Pol II and CDK9"}, {"measurement": "association with SMAD2 in nuclear extracts", "setting": "SMAD2", "value": "interactions between ectopically expressed and endogenous proteins"}, {"measurement": "association with SMAD2 in nuclear extracts", "setting": "SMAD2; listed as WT KAP1", "value": "associates with all three factors"}, {"measurement": "association with CDK9 in nuclear extracts", "setting": "CDK9", "value": "associates with all three factors"}, {"measurement": "localization to KAP1 target gene promoters", "setting": "[2]", "value": "able to localize to both C1 (SMAD2+) and C2/C3 (SMAD2-) gene promoters"}, {"measurement": "localization to KAP1 target gene promoters", "setting": "[2]; listed as WT KAP1", "value": "localized to all tested gene promoters"}, {"measurement": "promoter recruitment of CDK9", "setting": "[3]", "value": "facilitate recruitment of Pol II and CDK9"}, {"measurement": "promoter recruitment of SMAD2", "setting": "[4]", "value": "only facilitated SMAD2 recruitment to C1 (SMAD2+) gene promoters"}, {"measurement": "association with Pol II in nuclear extracts", "setting": "Pol II (RPB1)", "value": "co-purifies with both ectopically expressed and endogenous KAP1"}, {"measurement": "restoration of KAP1 target gene expression (WT and point mutants)", "setting": "[5]; shKAP1 HCT116, 48 hr, relative to shNT+GFP, normalized to RPL19, n=3, Figure 5H", "value": "restored KAP1 target gene expression"}, {"measurement": "restored expression of all tested genes over GFP-expressing cells", "setting": "[5]; shKAP1 HCT116, n=3, Figure 6E", "value": "~ 2 fold"}]}
{"compound": "CN1CC[C@H](c2c(O)cc(O)c3c(=O)cc(-c4ccccc4Cl)oc23)[C@H](O)C1", "note": "[flavopiridol, Flavopiridol]", "values": [{"measurement": "expression of KAP1 target genes after flavopiridol", "setting": "[6]", "value": "dampened expression of KAP1 target genes"}]}
